Active and inactive are the calls of the source. No cut-off for these calls is given here.
Assays:
[1] = target: T1, Kinesin-like protein KIF11 (Homo sapiens, UniProt P52732); assay: Inhibition of untagged human Eg5 basal ATPase activity; conditions: read-out: Ki(app)
T1 sequence (P52732 whole entry): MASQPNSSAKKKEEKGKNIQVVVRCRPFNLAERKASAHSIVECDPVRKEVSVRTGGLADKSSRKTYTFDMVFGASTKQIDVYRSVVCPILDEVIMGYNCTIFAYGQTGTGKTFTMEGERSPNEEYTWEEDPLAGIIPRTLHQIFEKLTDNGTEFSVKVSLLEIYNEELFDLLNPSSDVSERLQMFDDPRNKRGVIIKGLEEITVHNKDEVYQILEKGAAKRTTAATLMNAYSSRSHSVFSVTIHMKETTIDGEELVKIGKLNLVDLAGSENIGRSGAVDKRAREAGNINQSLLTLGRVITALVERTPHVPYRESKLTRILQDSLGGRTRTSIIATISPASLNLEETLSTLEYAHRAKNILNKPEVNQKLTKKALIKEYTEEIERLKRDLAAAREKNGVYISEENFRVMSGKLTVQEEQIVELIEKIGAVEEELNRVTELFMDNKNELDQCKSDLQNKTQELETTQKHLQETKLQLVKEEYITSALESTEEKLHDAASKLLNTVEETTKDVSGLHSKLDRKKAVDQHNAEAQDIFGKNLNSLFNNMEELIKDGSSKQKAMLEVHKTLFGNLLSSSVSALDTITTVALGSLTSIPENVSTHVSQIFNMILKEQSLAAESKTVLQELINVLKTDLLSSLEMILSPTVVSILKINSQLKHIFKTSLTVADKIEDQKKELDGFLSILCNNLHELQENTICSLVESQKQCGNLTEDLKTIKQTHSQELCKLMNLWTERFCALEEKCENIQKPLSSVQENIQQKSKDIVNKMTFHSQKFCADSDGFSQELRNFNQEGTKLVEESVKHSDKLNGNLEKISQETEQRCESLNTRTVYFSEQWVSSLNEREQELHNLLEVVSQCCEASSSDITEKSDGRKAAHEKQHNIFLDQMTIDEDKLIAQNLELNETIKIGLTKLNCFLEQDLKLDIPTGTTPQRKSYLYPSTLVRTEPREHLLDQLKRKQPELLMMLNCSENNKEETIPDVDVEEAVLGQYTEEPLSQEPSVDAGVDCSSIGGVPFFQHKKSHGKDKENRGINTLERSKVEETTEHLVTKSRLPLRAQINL

[2] = target: T1, Kinesin-like protein KIF11; assay: Inhibition of untagged human Eg5 microtubule-stimulated ATPase activity
[3] = Growth inhibition of dog MDCK2 cells in presence of P-glycoprotein inhibitor LY335979; assay type: functional; conditions: Canis lupus familiaris, MDCK-II
Procedure, shortened: (§1)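 Parental lines (MDCKII, LLC-PK1) and matched Pgp-overexpressing lines (MDCKII-MDR1, about 500-fold Pgp; L-MDR1, about 25000-fold Pgp) were tested with and without the Pgp inhibitor LY335979. Each experiment was run at least in triplicate, with 8 wells per concentration. GI50 came from a nonlinear four-parameter sigmoidal concentration-response fit.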

[4] = Growth inhibition of pig L-MDR1 cells overexpressing human P-glycoprotein; assay type: functional; conditions: Sus scrofa
Procedure, shortened: as §1

[5] = Growth inhibition of dog MDCK2 cells; assay type: functional; conditions: Canis lupus familiaris, MDCK-II
Procedure, shortened: as §1

LLC-PK1 [6] = assay: Growth inhibition of pig LLC-PK1 cells in presence of P-glycoprotein inhibitor LY335979; assay type: functional; conditions: Sus scrofa
Procedure, shortened: as §1

[7] = Growth inhibition of pig L-MDR1 cells overexpressing human P-glycoprotein in presence of P-glycoprotein inhibitor LY335979; assay type: functional; conditions: Sus scrofa
Procedure, shortened: as §1

[8] = Growth inhibition of dog MDCK2-MDR1 cells overexpressing human P-glycoprotein; assay type: functional; conditions: Canis lupus familiaris, MDCK-II
Procedure, shortened: as §1

LLC-PK1 [9] = assay: Growth inhibition of pig LLC-PK1 cells; assay type: functional; conditions: Sus scrofa
Procedure, shortened: as §1

[10] = Growth inhibition of dog MDCK2-MDR1 cells overexpressing human P-glycoprotein in presence of P-glycoprotein inhibitor LY335979; assay type: functional; conditions: Canis lupus familiaris, MDCK-II
Procedure, shortened: as §1

MDCK-II = assay: Ratio of GI50 for dog MDCK2-MDR1 cells overexpressing human P-glycoprotein to GI50 for dog MDCK2 cells; assay type: functional, Canis lupus familiaris
LLC-PK1 [11] = assay: Ratio of GI50 for pig L-MDR1 cells overexpressing human P-glycoprotein to GI50 for pig LLC-PK1 cells; assay type: functional, Sus scrofa
Procedure, shortened: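 MDR ratio is the GI50 in L-MDR1 cells (Pgp-overexpressing) divided by the GI50 in parental LLC-PK1 cells. Each GI50 came from growth inhibition run at least in triplicate, with 8 wells per concentration, fitted by a four-parameter sigmoidal model.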

[12] = target: T2, Kinesin-like protein KIF11 (Homo sapiens) (UniProt P52732); assay: Inhibition of untagged human Eg5 basal ATPase activity
T2 sequence (whole entry): T1 sequence (P52732 whole entry)

[13] = target: T2, Kinesin-like protein KIF11 (Homo sapiens); assay: Inhibition of untagged human Eg5 microtubule-stimulated ATPase activity
[14] = target: T2, Kinesin-like protein KIF11 (Homo sapiens); assay: Binding affinity to Eg5 at 2 mM by crystallography

inhibition [12] | inhibition [13] | SMILES | Ki [1] [nM] | IC50 [2] [nM] | GI50 [3] [nM] | GI50 [4] [nM] | GI50 [5] [nM] | GI50 (LLC-PK1 [6]) [nM] | GI50 [7] [nM] | GI50 [8] [nM] | GI50 (LLC-PK1 [9]) [nM] | GI50 [10] [nM] | RatioGI50 (MDCK-II) | RatioGI50 (LLC-PK1 [11]) | Activity [14]
 |  | CCCCc1ccc(C(SC[C@H](N)C(=O)O)(c2ccccc2)c2ccccc2)cc1 | 84.2 | 93.3 |  |  |  |  |  |  |  |  |  |  | 
 |  | N[C@@H](CSC(c1ccccc1)(c1ccccc1)c1ccccc1)C(=O)O [S-TRITYL-L-CYSTEINE] |  |  | 890 | 33000 | 860 | 1110 | 3020 | 2300 | 1060 | 580 |  |  | 
 |  | CC[C@]1(O)C[C@H]2CN(CCc3c([nH]c4ccccc34)[C@@](C(=O)OC)(c3cc4c(cc3OC)N(C=O)[C@H]3[C@@](O)(C(=O)OC)[C@H](OC(C)=O)[C@]5(CC)C=CCN6CC[C@]43[C@@H]65)C2)C1 [VINCRISTINE] |  |  | 430 | 2100 | 2650 |  |  | 107000 | 30 | 340 | 40.3 | 70 | 
 |  | Cc1ccc(C(SC[C@H](N)C(=O)O)(c2ccccc2)c2ccccc2)cc1 | < 50 | 61.7 | 80 | 3830 | 90 | 1180 | 490 | 350 | 1050 | 120 | 3.8 | 3.7 | 
 |  | COc1ccc(C(SC[C@H](N)C(=O)O)(c2ccccc2)c2ccccc2)cc1 |  |  | 240 | 6910 | 220 | 2050 | 1650 | 540 | 1660 | 80 |  |  | 
 |  | CC(C)(C)c1ccc(C(SC[C@H](N)C(=O)O)(c2ccccc2)c2ccccc2)cc1 | 429 | 1240 | 2480 |  | 2860 | 5410 | 13500 | 19500 | 4280 | 3010 | 6.8 | >12.5 | 
 |  | NC(CSC(c1ccccc1)(c1ccccc1)c1ccc(C(=O)O)cc1)C(=O)O (stereo not given) | 2540 | 14100 |  |  |  |  |  |  |  |  |  |  | 
 |  | N[C@@H](CSC(c1ccccc1)(c1ccccc1)c1ccc(-c2ccccc2)cc1)C(=O)O | 1350 | 1970 | 20000 |  | 22700 | 75600 | 110000 | 68500 | 77800 | 24500 | 3 |  | 
inactive | inactive | CN(C)[C@@H](CSC(c1ccccc1)(c1ccccc1)c1ccccc1)C(=O)O |  |  |  |  |  |  |  |  |  |  |  |  | 
 |  | N[C@@H](CSC(c1ccccc1)(c1ccccc1)c1ccc(C(F)(F)F)cc1)C(=O)O | < 50 | 116 | 330 | 8020 | 320 | 510 | 1020 | 670 | 1000 | 270 | 2.1 | 8 | 
 |  | CSc1ccc(C(SC[C@H](N)C(=O)O)(c2ccccc2)c2ccccc2)cc1 | < 50 | 21.8 | 110 | 11800 | 110 | 300 | 670 | 410 | 340 | 210 | 3.7 | 35.1 | 
 |  | CCC(CC)C(SC[C@H](N)C(=O)O)(c1ccccc1)c1ccccc1 | 302 | 1630 |  |  |  |  |  |  |  |  |  |  | 
 |  | N[C@@H](CSC(c1ccccc1)(c1ccccc1)c1ccc(Br)cc1)C(=O)O | < 50 | 26.8 | 250 | 6780 | 250 | 2120 | 2350 | 670 | 3200 | 210 | 2.7 | 2.1 | 
 |  | N[C@@H](CSC(c1ccccc1)(c1ccccc1)c1ccc2ccccc2c1)C(=O)O | < 50 | 16.3 | 70 | 6180 | 60 | 180 | 290 | 190 | 160 | 50 | 3.1 | 38.6 | 
 |  | N[C@@H](CSC(c1ccccc1)(c1ccccc1)c1ccc(Cl)cc1)C(=O)O | < 50 | 53.3 | 330 | 6210 | 280 | 2450 | 1610 | 560 | 2110 | 270 | 2 | 2.9 | Active
 |  | N[C@@H](CSC(c1ccccc1)(c1ccccc1)c1ccc(I)cc1)C(=O)O | < 50 | 19.3 | 110 | 9170 | 100 | 440 | 610 | 330 | 330 | 180 | 3.4 | 27.6 | 
 |  | CCc1ccc(C(SC[C@H](N)C(=O)O)(c2ccccc2)c2ccccc2)cc1 | < 50 | 55.4 | 290 | 10800 | 230 | 300 | 160 | 560 | 340 | 170 | 2.4 | 31.8 | 
 |  | CC(C)C(SC[C@H](N)C(=O)O)(c1ccccc1)c1ccccc1 | 175 | 1150 |  |  |  |  |  |  |  |  |  |  | 
 |  | CCC(C)C(SC[C@H](N)C(=O)O)(c1ccccc1)c1ccccc1 (mixture of isomers) |  | 549 |  |  |  |  |  |  |  |  |  |  | Active
 |  | CC(C)c1ccc(C(SC[C@H](N)C(=O)O)(c2ccccc2)c2ccccc2)cc1 | < 50 | 144 | 840 | 36700 | 780 | 1510 | 1050 | 2750 | 1050 | 880 | 3.5 | 34.8 | 
 |  | CCCc1ccc(C(SC[C@H](N)C(=O)O)(c2ccccc2)c2ccccc2)cc1 | < 50 | 85.9 | 710 | 37600 | 680 | 1100 | 1760 | 1680 | 1950 | 630 | 2.5 | 19.3 | 
 |  | CCCCC(SC[C@H](N)C(=O)O)(c1ccccc1)c1ccccc1 | < 50 | 319 |  |  |  |  |  |  |  |  |  |  | 
 |  | N[C@H](CSC(c1ccccc1)(c1ccccc1)c1ccccc1)C(=O)O |  |  | 920 | 36600 | 610 | 1070 | 4460 | 3150 | 940 | 780 |  |  | 
 |  | N[C@@H](CSC(c1ccccc1)(c1ccccc1)c1cccs1)C(=O)O | 58300 | 41700 |  |  |  |  |  |  |  |  |  |  | 
 |  | N[C@@H](CSC(c1ccccc1)(c1ccccc1)c1ccc(C2CCCCC2)cc1)C(=O)O | 3260 | 1580 | 17600 |  | 24300 | 64900 | 56800 | 50800 | 47900 | 17900 | 2.1 |  | 

Source: ChEMBL document CHEMBL1687930 (J Med Chem, 2011)
